Assays:
[1] = target: T1, Polyunsaturated fatty acid lipoxygenase ALOX12 (Homo sapiens, UniProt P18054); experiment: Inhibition of 12-Lipoxygenase-mediated 12-HETE in human neutrophil after 15 mins by HPLC analysis
T1 sequence (P18054 whole entry): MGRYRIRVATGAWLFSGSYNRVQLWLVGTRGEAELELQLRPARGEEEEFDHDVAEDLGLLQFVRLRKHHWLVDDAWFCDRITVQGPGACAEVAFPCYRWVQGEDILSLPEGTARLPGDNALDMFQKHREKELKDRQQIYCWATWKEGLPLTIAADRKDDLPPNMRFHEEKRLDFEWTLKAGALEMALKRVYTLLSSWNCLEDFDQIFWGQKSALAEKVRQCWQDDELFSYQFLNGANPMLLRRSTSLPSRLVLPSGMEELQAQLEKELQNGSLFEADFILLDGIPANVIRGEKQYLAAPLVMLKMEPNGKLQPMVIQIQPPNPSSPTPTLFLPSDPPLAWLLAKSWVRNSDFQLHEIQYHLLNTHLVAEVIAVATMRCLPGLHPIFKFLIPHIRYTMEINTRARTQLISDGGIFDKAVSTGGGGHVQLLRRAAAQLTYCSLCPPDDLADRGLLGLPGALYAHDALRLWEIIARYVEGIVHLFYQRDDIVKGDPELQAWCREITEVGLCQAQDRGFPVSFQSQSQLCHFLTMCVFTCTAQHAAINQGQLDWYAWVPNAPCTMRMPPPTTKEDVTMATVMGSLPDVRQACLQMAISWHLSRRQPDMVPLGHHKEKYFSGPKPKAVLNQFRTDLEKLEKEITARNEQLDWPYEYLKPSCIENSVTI
Summary of the method: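 Freshly isolated human blood neutrophils, 5 × 10^6/mL in PBS pH 7.4 with 1 mg/mL glucose and 1 mM CaCl2, preincubated with compound 15 min at RT. Stimulated with 2.5 µM A23187 plus 20 µM AA for 10 min at 37 °C. Stopped with methanol/HCl, PGB1 internal standard. 12-HETE or 15-HETE measured by HPLC. Residual activity tested at 30 µM.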

[2] = target: T2, Polyunsaturated fatty acid 5-lipoxygenase (Homo sapiens) (UniProt P09917); experiment: Inhibition of recombinant human 5-Lipoxygenase expressed in Escherichia coli lysate assessed as residual activity at 10 uM after 10 mins by HPLC analysis
T2 sequence (whole entry): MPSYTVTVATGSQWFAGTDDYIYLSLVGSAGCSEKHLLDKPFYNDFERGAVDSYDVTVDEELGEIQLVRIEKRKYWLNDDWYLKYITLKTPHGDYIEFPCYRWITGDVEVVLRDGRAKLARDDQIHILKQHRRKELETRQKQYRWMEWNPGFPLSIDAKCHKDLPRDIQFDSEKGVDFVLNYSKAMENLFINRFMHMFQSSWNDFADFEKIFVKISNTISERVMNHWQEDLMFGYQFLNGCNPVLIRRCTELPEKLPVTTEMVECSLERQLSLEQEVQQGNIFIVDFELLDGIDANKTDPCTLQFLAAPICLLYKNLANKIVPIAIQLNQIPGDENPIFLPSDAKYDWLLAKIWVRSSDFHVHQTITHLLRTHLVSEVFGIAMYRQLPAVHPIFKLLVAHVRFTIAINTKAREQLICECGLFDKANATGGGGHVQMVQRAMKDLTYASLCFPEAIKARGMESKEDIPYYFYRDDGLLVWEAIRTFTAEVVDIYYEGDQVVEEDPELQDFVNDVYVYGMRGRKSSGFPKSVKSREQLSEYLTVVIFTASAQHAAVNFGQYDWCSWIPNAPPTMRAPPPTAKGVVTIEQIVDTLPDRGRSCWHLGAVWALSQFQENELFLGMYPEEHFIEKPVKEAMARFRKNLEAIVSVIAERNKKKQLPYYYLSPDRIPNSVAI
Summary of the method: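 Human 5-LO expressed at 30 °C in E. coli MV1190 (pT3-5LO); lysate 40,000 g supernatant in PBS pH 7.4 with 1 mM EDTA. Preincubated with compound 10 min at 4 °C, warmed 30 s at 37 °C. Started with 2 mM CaCl2 plus 20 µM AA, 10 min at 37 °C. Methanol stop, HPLC. Residual % versus 0.3% DMSO vehicle, n = 3–5.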

| SMILES | IC50 [1] | Activity [2] |
| --- | --- | --- |
| Cc1ccc(-c2cc(CCC(=O)N3CCN(Cc4ccc(C(C)(C)C)cc4)CC3)nn2-c2ccccc2)cc1 | > 10 µM | 85.6% |
| Cc1ccc(-c2cc(CCC(=O)Oc3ccc(C(C)C)cc3)nn2-c2ccc(Cl)nn2)cc1 | > 10 µM | 92.7% |
| CC(C)(C)c1ccc(CN2CCN(C(=O)CCc3cc(-c4ccc(F)cc4)n(-c4ccc(Cl)nn4)n3)CC2)cc1 | > 10 µM | 55.3% |
| CCOC(=O)C1CCN(C(=O)CCc2cc(-c3ccc(C(F)(F)F)cc3)n(-c3ccc(Cl)nn3)n2)CC1 | > 10 µM | 72.6% |
| Cc1ccc(-c2cc(CCC(=O)Oc3ccc(C(C)C)cc3)nn2-c2ccc3ccccc3n2)cc1 | > 10 µM | 79.6% |
| CCOC(=O)C1CCN(C(=O)CCc2cc(-c3ccc(C)cc3)n(-c3ccc4ccccc4n3)n2)CC1 | > 10 µM | 69.9% |

Further lines, results first:

| IC50 [1] | Activity [2] | SMILES |
| --- | --- | --- |
| > 10 µM | 102% | CCOC(=O)C1CCN(C(=O)CCc2cc(-c3ccc(C)cc3)n(-c3ccccc3)n2)CC1 |
| > 10 µM | 95.3% | Cc1ccc(-c2cc(CCC(=O)Oc3ccc(C(C)C)cc3)nn2-c2ccccc2)cc1 |
| > 10 µM | 51.5% | Cc1ccc(-c2cc(CCC(=O)N3CCN(Cc4ccc(C(C)(C)C)cc4)CC3)nn2-c2ccc3ccccc3n2)cc1 |
